# Data published in paper PMC6424611 (Journal of molecular biology, 2019).
# Where no end group is shown, it is not given here. The star is where a group is joined. Biotin = O=C1N[C@H]2[C@H](CS[C@H]2CCCCC(=O)*)N1; TTDS = NCCCOCCOCCOCCCNC(=O)CCC(=O)*
# How the values were obtained:
# ARHGEF11 PDZ = experiment: holdup assay; format: binding, human; settings: fraction of PDZ depleted; ~4 μM PDZ; biotinylated RSK1_725–735; triplicates
# Method in brief: (§1)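 Automated holdup against N-terminally biotinylated (TTDS linker) RSK1 725–735 peptides, unphosphorylated and phosphorylated, in triplicate. PDZome v2 clones were codon-optimized and expressed in E. coli, with soluble lysate adjusted to ~4 μM. BI is the PDZ fraction depleted from the fluid phase.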
# ARHGEF12 PDZ = target: T1, ARHGEF12 PDZ (Homo sapiens, UniProt Q9NZN5); experiment: holdup assay; format: binding; settings: ~4 μM PDZ
# T1 sequence (Q9NZN5 72-151 limits assumed): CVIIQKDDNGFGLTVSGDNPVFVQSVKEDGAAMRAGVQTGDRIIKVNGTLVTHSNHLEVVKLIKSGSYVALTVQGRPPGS
# Method in brief: as §1
# SHROOM2 PDZ = experiment: holdup assay; format: binding, human; settings: ~4 μM PDZ
# Method in brief: as §1
# GORASP1 PDZ = experiment: holdup assay; format: binding, human; settings: ~4 μM PDZ
# Method in brief: as §1
# SNTA1 PDZ = target: T2, SNTA1 PDZ (Homo sapiens, UniProt Q13424); experiment: holdup assay; format: binding; settings: fraction of PDZ depleted; ~4 μM PDZ; biotinylated RSK1_725–735; triplicates
# T2 sequence (Q13424 87-170 limits assumed): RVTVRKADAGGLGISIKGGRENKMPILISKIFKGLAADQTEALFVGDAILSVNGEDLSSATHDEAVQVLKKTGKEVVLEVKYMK
# Method in brief: as §1
# SNTB1 PDZ = target: T3, SNTB1 PDZ (Homo sapiens, UniProt Q13884); experiment: holdup assay; format: binding; settings: ~4 μM PDZ
# T3 sequence (Q13884 112-195 limits assumed): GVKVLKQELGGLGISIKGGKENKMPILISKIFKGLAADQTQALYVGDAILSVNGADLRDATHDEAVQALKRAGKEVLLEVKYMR
# Method in brief: as §1
# GRASP PDZ = experiment: holdup assay; format: binding, human; settings: ~4 μM PDZ
# Method in brief: as §1
# DLG4-2 PDZ = experiment: holdup assay; format: binding, human; settings: ~4 μM PDZ
# SNTG2 PDZ = target: T4, SNTG2 PDZ (Homo sapiens, UniProt Q9NY99); experiment: holdup assay; format: binding; settings: ~4 μM PDZ
# T4 sequence (Q9NY99 73-156 limits assumed): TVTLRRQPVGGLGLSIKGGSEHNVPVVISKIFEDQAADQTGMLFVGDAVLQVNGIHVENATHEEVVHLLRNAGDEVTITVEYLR
# Method in brief: as §1
# GRID2IP-1 PDZ = experiment: holdup assay; format: binding, human; settings: ~4 μM PDZ
# Method in brief: as §1
# HTRA1 PDZ = HTRA1 PDZ (Homo sapiens, UniProt Q92743); experiment: holdup assay; format: binding; settings: ~4 μM PDZ
# Sequence of HTRA1 PDZ (Q92743 365-467 limits assumed): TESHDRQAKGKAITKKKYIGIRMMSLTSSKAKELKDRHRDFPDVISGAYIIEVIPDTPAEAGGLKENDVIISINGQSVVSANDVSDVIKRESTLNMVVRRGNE
# Method in brief: as §1
# MAGI3-2 PDZ = experiment: holdup assay; format: binding, human; settings: fraction of PDZ depleted; ~4 μM PDZ; biotinylated RSK1_725–735; triplicates
# Method in brief: (§2)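 Automated holdup in triplicate measured biotinylated (N-terminal TTDS linker) RSK1 725–735 peptides, unphosphorylated or phosphorylated, against E. coli-expressed PDZome v2 domains. Soluble lysate was adjusted to ~4 μM, giving 255 domains for the unphosphorylated and 252 for the phosphorylated peptide. Binding intensity (BI) is the fraction of PDZ depleted from the fluid phase. BI 0.2 was the high-confidence threshold.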
# [1] = test system: human PDZ domains (PDZome); experiment: holdup assay, PDZome-binding profile; settings: PDZome profile
# Method in brief: as §2
# SCRIB-3 PDZ = experiment: holdup assay, updated analysis; format: binding, human; settings: weak partner; automated computational protocol
# Method in brief: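 The same triplicate holdup datasets (biotinylated RSK1 725–735, unphosphorylated and phosphorylated, vs ~4 μM PDZome lysates) were re-analysed with an updated automated computational protocol. This gave alternative BI values, reported as supplemental values alongside the conventional analysis.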
# MAGI1-2 PDZ = MAGI1-2 PDZ (Homo sapiens, UniProt Q96QZ7); experiment: holdup assay; format: binding; settings: ~4 μM PDZ
# Sequence of MAGI1-2 PDZ (Q96QZ7 472-554 limits assumed): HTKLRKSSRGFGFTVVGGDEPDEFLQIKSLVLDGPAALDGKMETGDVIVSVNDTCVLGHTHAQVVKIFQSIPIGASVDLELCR
# Method in brief: as §1
# LNX1 −3 PDZ = experiment: holdup assay; format: binding, human; settings: ~4 μM PDZ
# Method in brief: as §1
# LAP2 PDZ = experiment: holdup assay; format: binding, human; settings: ~4 μM PDZ
# Method in brief: as §1
# PDZRN3-1 PDZ = target: T5, PDZRN3-1 PDZ (Homo sapiens, UniProt Q9UPQ7); experiment: holdup assay; format: binding; settings: ~4 μM PDZ
# T5 sequence (Q9UPQ7 249-339 limits assumed): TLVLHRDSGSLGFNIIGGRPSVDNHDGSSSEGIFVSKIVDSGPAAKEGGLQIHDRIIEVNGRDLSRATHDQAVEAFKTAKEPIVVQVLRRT
# Method in brief: as §1
# PTPN3 PDZ = experiment: holdup assay; format: binding, human; settings: ~4 μM PDZ
# Method in brief: as §1
# GORASP2 PDZ = experiment: holdup assay; format: binding, human; settings: ~4 μM PDZ
# Method in brief: as §1
# MAST2 PDZ = target: T6, MAST2 PDZ (Homo sapiens, UniProt Q6P0Q8); experiment: holdup assay; format: binding; settings: fraction of PDZ depleted; ~4 μM PDZ; biotinylated RSK1_725–735; triplicates
# T6 sequence (Q6P0Q8 1104-1192 limits assumed): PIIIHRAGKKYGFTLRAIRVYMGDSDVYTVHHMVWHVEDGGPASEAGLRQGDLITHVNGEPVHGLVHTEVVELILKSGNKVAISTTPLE
# Method in brief: as §1
# NHERF2-2 PDZ = experiment: holdup assay; format: binding, human; settings: ~4 μM PDZ
# Method in brief: as §1
# GOPC PDZ = GOPC PDZ (Homo sapiens, UniProt Q9HD26); experiment: holdup assay; format: binding; settings: fraction of PDZ depleted; ~4 μM PDZ; biotinylated RSK1_725–735; triplicates
# NHERF3-1 PDZ = target: T7, NHERF3-1 PDZ (Homo sapiens, UniProt Q5T2W1); experiment: holdup assay; format: binding; settings: ~4 μM PDZ
# T7 sequence (Q5T2W1 9-90 limits assumed): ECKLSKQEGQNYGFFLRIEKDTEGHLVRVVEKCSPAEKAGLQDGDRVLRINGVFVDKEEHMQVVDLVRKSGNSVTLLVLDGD
# Method in brief: as §1
# GRID2IP-2 PDZ = GRID2IP-2 PDZ (Homo sapiens, UniProt A4D2P6); experiment: holdup assay; format: binding; settings: fraction of PDZ depleted; ~4 μM PDZ; biotinylated RSK1_725–735; triplicates
# Sequence of GRID2IP-2 PDZ (A4D2P6 279-356 limits assumed): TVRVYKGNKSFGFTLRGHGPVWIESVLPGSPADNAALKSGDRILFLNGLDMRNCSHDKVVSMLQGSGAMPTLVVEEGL
# Method in brief: as §2
# PARD3B-1 PDZ = target: T8, PARD3B-1 PDZ (Homo sapiens, UniProt Q8TEW8); experiment: holdup assay; format: binding; settings: fraction of PDZ depleted; ~4 μM PDZ; biotinylated RSK1_725–735; triplicates
# T8 sequence (Q8TEW8 201-289 limits assumed): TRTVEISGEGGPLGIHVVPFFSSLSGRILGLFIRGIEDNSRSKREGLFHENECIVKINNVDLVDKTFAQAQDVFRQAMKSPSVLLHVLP
# Method in brief: as §2
# [2] = fraction of PDZ depleted, biotinylated RSK1_725–735, triplicates
# [3] = read-out: KD, estimated, from BI, estimated 17 μM peptide
substance,measurement,setting,value
"unphosphorylated RSK1 peptide: C-terminal RSK1 PBM peptide; RSK1_725–735 (holdup, SPR), RSK1_729–735 (direct FP), RSK1_683–735 (competitive FP) ({Biotin-TTDS}-RRVRKLPSTTL)",binding intensity (BI),ARHGEF11 PDZ,0.28 ± 0.06
same,binding intensity (BI),ARHGEF12 PDZ; [2],0.77 ± 0.02
same,Kd,ARHGEF12 PDZ; [3],4.2 µM
same,binding intensity (BI),SHROOM2 PDZ; [2],0.00 ± 0.01
same,Kd,SHROOM2 PDZ; [3],> 100 µM
same,binding intensity (BI),GORASP1 PDZ; [2],0.01 ± 0.02
same,Kd,GORASP1 PDZ; [3],> 100 µM
same,binding intensity (BI),SNTA1 PDZ,0.31 ± 0.04
same,binding intensity (BI),SNTB1 PDZ; [2],0.22 ± 0.04
same,Kd,SNTB1 PDZ; [3],57.2 µM
same,binding intensity (BI),GRASP PDZ; [2],0.29 ± 0.01
same,Kd,GRASP PDZ; [3],38.8 µM
same,binding intensity (BI),DLG4-2 PDZ; [2],0.11 ± 0.03
same,Kd,DLG4-2 PDZ; [3],> 100 µM
same,binding intensity (BI),SNTG2 PDZ; [2],0.41 ± 0.02
same,Kd,SNTG2 PDZ; [3],22.1 µM
same,binding intensity (BI),GRID2IP-1 PDZ; [2],0.06 ± 0.02
same,Kd,GRID2IP-1 PDZ; [3],> 100 µM
same,binding intensity (BI),HTRA1 PDZ; [2],0.44 ± 0.03
same,Kd,HTRA1 PDZ; [3],19.4 µM
same,binding intensity (BI),MAGI3-2 PDZ,0.28 ± 0.03
same,average BI,[1],0.42
same,maximal BI,[1],0.77
same,interaction partner by updated analysis,SCRIB-3 PDZ,new interaction partners
same,binding intensity (BI),MAGI1-2 PDZ; [2],0.43 ± 0.02
same,Kd,MAGI1-2 PDZ; [3],20.3 µM
same,binding intensity (BI),LNX1 −3 PDZ; [2],0.04 ± 0.02
same,Kd,LNX1 −3 PDZ; [3],> 100 µM
same,binding intensity (BI),LAP2 PDZ; [2],−0.02 ± 0.05
same,Kd,LAP2 PDZ; [3],> 100 µM
same,binding intensity (BI),PDZRN3-1 PDZ; [2],0.26 ± 0.01
same,Kd,PDZRN3-1 PDZ; [3],45.4 µM
same,binding intensity (BI),PTPN3 PDZ; [2],0.05 ± 0.02
same,Kd,PTPN3 PDZ; [3],> 100 µM
same,binding intensity (BI),GORASP2 PDZ; [2],0.41 ± 0.02
same,Kd,GORASP2 PDZ; [3],22.1 µM
same,binding intensity (BI),MAST2 PDZ,0.74 ± 0.03
same,binding intensity (BI),NHERF2-2 PDZ; [2],0.20 ± 0.04
same,Kd,NHERF2-2 PDZ; [3],64.8 µM
same,binding intensity (BI),GOPC PDZ,0.63 ± 0.05
same,binding intensity (BI),NHERF3-1 PDZ; [2],0.41 ± 0.01
same,Kd,NHERF3-1 PDZ; [3],22.1 µM
same,binding intensity (BI),GRID2IP-2 PDZ,0.67 ± 0.02
same,binding intensity (BI),PARD3B-1 PDZ,0.52 ± 0.05
